# GASC1 inh: inhibitors of GASC-1 (KDM4C) histone demethylase, primary screen, biochemical, single concentration HTS | Lysine-specific demethylase 4C (Homo sapiens), Q9H3R0 | 96,000 tested, 0.15% active | GST-KDM4C 2-372, H3K9me3 peptide, LANCE TR-FRET | inhibition, % at 12.5 µM | AID 720574, 2013;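 active means mean replicate inhibition above about 25%, with at least 55% of replicates also reaching it, limit read from the data, passing the limit was not always enough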
#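 System – N-terminal GST-fused human GASC-1 (KDM4C) fragment, residues 2-372 · Input – enzyme final amount 10 nM · Technique – LANCE TR-FRET, Eu antibody, ULight-streptavidin, EDTA, ex 340 nm, em 618/671 nm · Medium – HEPES buffer, pH 7.5, plus ascorbate · Incubation – enzyme reaction 30 min, then detection 60 min, both room temperature · Reagent – H3K9me3 peptide with Fe(II)/2OG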
# Tcruzi prolif: T. cruzi intracellular proliferation inhibitors, primary screen, cell-based, beta-gal Tulahuen parasites, NIH3T3 host, luminescence. 77,000 tested, 5.9% active. inhibition, % at 8.34 µM. T. cruzi beta-gal in NIH3T3, GalScreen luminescence, 90 h;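 active means mean inhibition above about 93%, with at least 55% of replicates each passing it, limit read from the data, passing the limit was not always enough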
# IDH1 R132H inh: inhibitors of IDH1 R132H reductase, primary screen, biochemical, plate reader, single point; Isocitrate dehydrogenase [NADP] cytoplasmic (Homo sapiens), O75874; diaphorase/resazurin fluorescence, 60 min; inhibition, % at 10 µM; 70,000 tested, 0.18% active; AID 624101, 2012; in the data active means inhibition above about 34%;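 further: 0% = DMSO and 100% = no enzyme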
# Target sequence (O75874 whole entry R132H): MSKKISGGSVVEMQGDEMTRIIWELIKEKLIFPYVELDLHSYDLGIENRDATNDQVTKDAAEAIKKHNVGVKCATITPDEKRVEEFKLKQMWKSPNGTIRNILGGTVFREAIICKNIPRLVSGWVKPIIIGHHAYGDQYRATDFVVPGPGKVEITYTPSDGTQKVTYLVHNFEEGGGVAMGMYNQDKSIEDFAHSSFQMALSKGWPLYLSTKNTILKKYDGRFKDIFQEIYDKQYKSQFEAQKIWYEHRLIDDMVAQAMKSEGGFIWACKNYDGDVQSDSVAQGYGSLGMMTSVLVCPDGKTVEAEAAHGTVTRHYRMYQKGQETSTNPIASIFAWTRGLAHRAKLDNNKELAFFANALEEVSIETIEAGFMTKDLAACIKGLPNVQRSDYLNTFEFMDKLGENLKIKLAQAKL
# The depositor's hits bear a star; ? = inconclusive; · = not tested or not shown. Only a selection was taken, and hits are over-represented in it overall.
SMILES,GASC1 inh,Tcruzi prolif,IDH1 R132H inh
COc1c(C)cccc1C(=O)N1CCN(c2ccc([N+](=O)[O-])c(NCc3ccco3)c2)CC1,·,·,-0.1
O=C(NO)c1cccc(C(=O)N/N=C/c2ccccc2[N+](=O)[O-])c1,·,·,-0.6
Cc1ccc(-c2nnc3c4ccccc4c(C)nn23)cc1S(=O)(=O)NCC1CCCO1 (stereo not given),·,·,0.2
CN(C)C(=O)C[C@@H]1C[C@@H]2c3cc(NC(=O)Nc4ccccc4F)ccc3O[C@@H]2[C@@H](CO)O1,36.2*,3.2,38.5*
C[C@H](CO)N1C[C@H](C)[C@@H](CN(C)Cc2ccncc2)Oc2cc(C3=CCCC3)ccc2S1(=O)=O,1.1,86.9,47.5*
C[C@@H]1CCCCO[C@@H](CN(C)C(=O)Nc2cccc3ccccc23)[C@@H](C)CN([C@@H](C)CO)C(=O)c2cc(NC(=O)Cc3ccccc3)ccc2O1,-0.2,·,-1.3
COc1cc(F)ccc1S(=O)(=O)NC1CC(C)(C)NC(C)(C)C1,·,·,0.1
COc1ccc(CN(C)C[C@H]2Oc3ccc(NC(=O)Nc4cccc5ccccc45)cc3C(=O)N([C@@H](C)CO)C[C@@H]2C)cc1,0.9,17.1,0.3
Cc1cccc(OCC(=O)Nc2cccc(-c3nc4cc(C)ccc4o3)c2)c1,·,·,0.4
CCN(CC(=O)Nc1ccc(C(F)(F)F)cc1)S(=O)(=O)c1ccc2ccccc2c1,·,·,-0.1
COc1cccc(NC(=O)N(C)C[C@H]2Oc3ncc(C#Cc4ccccc4)cc3C(=O)N([C@H](C)CO)C[C@H]2C)c1,·,95.5,·
CCC(=O)N1CC[C@H]2[C@H](CO)Nc3ccc(-c4ccccc4)cc3[C@H]21,-2.0,33.0,·
C[C@@H]1CN([C@@H](C)CO)S(=O)(=O)c2ccc(C#CC3CC3)cc2O[C@@H]1CN(C)Cc1cccc(F)c1,4.1,·,-0.1
CCCNC(=O)N1[C@H](CO)[C@@H](c2ccccc2)[C@H]1CNC(=O)c1cccc(F)c1,-4.1,-15.5,·
O=C(NC1CCC1)[C@@H]1[C@@H](CO)[C@@H]2Cn3c(ccc(-c4ccc(F)cc4)c3=O)[C@H]1N2Cc1cocn1,0.8,·,·
CC1=CC[C@@]2(C)CC[C@@](O)(C(C)C)[C@@H]2[C@@H](O)C1,·,·,0.3
C[C@@H]1CN([C@@H](C)CO)C(=O)Cc2cc(NC(=O)C3CCCCC3)ccc2O[C@H]1CN(C)Cc1ccncc1,1.2,61.6,45.8*
C[C@@H]1CCCCO[C@H](CN(C)C(=O)Nc2ccc3c(c2)OCO3)[C@H](C)CN([C@@H](C)CO)C(=O)c2cc(NC(=O)NC3CCCCC3)ccc2O1,2.7,63.6,·
CCCNC(=O)N1[C@H](C#N)[C@H](c2ccc(C#Cc3cccc(F)c3)cc2)[C@H]1CO,-0.8,93.8,·
O=C(Nc1cc(F)ccc1F)N1CCCCN2[C@H](C1)[C@H](c1ccc(-c3ccncc3)cc1)[C@@H]2CO,0.1,84.5,·
COc1ccc(S(=O)(=O)N(C)C[C@H]2OCCCC[C@H](C)Oc3ccc(NC(=O)CCCN(C)C)cc3C(=O)N([C@H](C)CO)C[C@H]2C)cc1,45.3*,53.6,·
CN(C)CCCC[C@@H]1NC(=O)[C@H]2C[C@@H](C(=O)NCc3ccc(F)cc3)[C@@H](c3ccc(O)cc3)N2C1=O,·,·,42.3*
CC(C)CC#Cc1ccc2c(c1)O[C@@H](CN(C)C(=O)NC(C)C)[C@H](C)CN([C@@H](C)CO)S2(=O)=O,-0.4,57.6,36.0*
CCC1(C)Cc2nc3nc(SCC(=O)c4ccc(Br)cc4)n(-c4ccccc4)c(=O)c3cc2CO1 (stereo not given),·,·,0.2
O=C(NCc1ccc(F)cc1)[C@@H]1[C@@H](CO)[C@@H]2Cn3c(cccc3=O)[C@H]1N2Cc1ccncc1,-2.1,-6.8,·
SMILES,GASC1 inh,Tcruzi prolif,IDH1 R132H inh
Cc1ccc(NC(=O)Cn2nc([N+](=O)[O-])cc2C)cc1,·,·,0.1
COc1ccc(CN(C)C[C@@H]2Oc3c(NC(=O)Nc4ccc(C(F)(F)F)cc4)cccc3C(=O)N([C@H](C)CO)C[C@@H]2C)cc1,-5.0,·,0.1
CC(=O)N(C)C[C@@H]1Oc2cc(Br)ccc2S(=O)(=O)N([C@@H](C)CO)C[C@@H]1C,41.6*,11.0,19.4
O=C(NCC[C@H]1CC[C@H](NC(=O)c2cccnc2)[C@H](CO)O1)Nc1ccc(F)cc1,64.8*,21.3,94.4*
Cc1cccc(S(=O)(=O)N2CCCCN3[C@H](CO)[C@H](c4ccc(C#C[C@@H](C)O)cc4)[C@@H]3C2)c1,0.2,62.5,·
C[C@H]1CN([C@@H](C)CO)S(=O)(=O)c2ccc(C#CC3CC3)cc2O[C@@H]1CN(C)Cc1cccc(F)c1,1.3,·,-2.5
CCCNC(=O)C[C@@H]1C[C@H]2c3cc(NC(=O)CC4CC4)ccc3O[C@H]2[C@H](CO)O1,41.1*,-50.5,?

# Screening results as filed in PubChem.
